Columns and labels:
Type in all cases: functional
HCT-116 = assay: Growth inhibition of human HCT116 cells after 48 hrs by sulforhodamine B assay; details: HCT-116, 48 h
SN12C = assay: Growth inhibition of human SN12C cells after 48 hrs by sulforhodamine B assay
CCRF-CEM = assay: Growth inhibition of human CCRF-CEM cells after 48 hrs by sulforhodamine B assay
OVCAR-4 = assay: Growth inhibition of human OVCAR4 cells after 48 hrs by sulforhodamine B assay; details: OVCAR-4, 48 h
A498 = assay: Growth inhibition of human A498 cells after 48 hrs by sulforhodamine B assay; details: A498, 48 h
SF-539 = assay: Growth inhibition of human SF539 cells after 48 hrs by sulforhodamine B assay; details: SF-539, 48 h
MDA-MB-468 = assay: Growth inhibition of human MDA-MB-468 cells after 48 hrs by sulforhodamine B assay; details: MDA-MB-468, 48 h
LOX IMVI = assay: Growth inhibition of human LOXIMVI cells after 48 hrs by sulforhodamine B assay
SNB-19 = assay: Growth inhibition of human SNB19 cells after 48 hrs by sulforhodamine B assay; details: SNB-19, 48 h
[1] = Growth inhibition of human Hs 578T cells after 48 hrs by sulforhodamine B assay
NCI-H322M = assay: Growth inhibition of human NCI-H322M cells after 48 hrs by sulforhodamine B assay
OVCAR-5 = assay: Growth inhibition of human OVCAR5 cells after 48 hrs by sulforhodamine B assay; details: OVCAR-5, 48 h
NCI-H522 = assay: Growth inhibition of human NCI-H522 cells after 48 hrs by sulforhodamine B assay; details: NCI-H522, 48 h
SK-MEL-28 = assay: Growth inhibition of human SK-MEL-28 cells after 48 hrs by sulforhodamine B assay; details: SK-MEL-28, 48 h
NCI/ADR-RES = assay: Growth inhibition of human NCI/ADR-RES cells after 48 hrs by sulforhodamine B assay
OVCAR-3 = assay: Growth inhibition of human OVCAR3 cells after 48 hrs by sulforhodamine B assay; details: OVCAR-3, 48 h
MOLT-4 = assay: Growth inhibition of human MOLT4 cells after 48 hrs by sulforhodamine B assay; details: MOLT-4, 48 h
UACC-62 = assay: Growth inhibition of human UACC62 cells after 48 hrs by sulforhodamine B assay; details: UACC-62, 48 h
HCC 2998 = assay: Growth inhibition of human HCC2998 cells after 48 hrs by sulforhodamine B assay; details: HCC 2998, 48 h
HCT-15 = assay: Growth inhibition of human HCT15 cells after 48 hrs by sulforhodamine B assay; details: HCT-15, 48 h
SF-268 = assay: Growth inhibition of human SF268 cells after 48 hrs by sulforhodamine B assay; details: SF-268, 48 h
MDA-MB-231 = assay: Growth inhibition of human MDA-MB-231/ATCC cells after 48 hrs by sulforhodamine B assay; details: MDA-MB-231, 48 h
NCI-H23 = assay: Growth inhibition of human NCI-H23 cells after 48 hrs by sulforhodamine B assay; details: NCI-H23, 48 h
SK-MEL-2 = assay: Growth inhibition of human SK-MEL-2 cells after 48 hrs by sulforhodamine B assay; details: SK-MEL-2, 48 h
NCI-H226 = assay: Growth inhibition of human NCI-H226 cells after 48 hrs by sulforhodamine B assay; details: NCI-H226, 48 h
ACHN = assay: Growth inhibition of human ACHN cells after 48 hrs by sulforhodamine B assay
T47D = assay: Growth inhibition of human T47D cells after 48 hrs by sulforhodamine B assay
SK-OV-3 = assay: Growth inhibition of human SKOV3 cells after 48 hrs by sulforhodamine B assay; details: SK-OV-3, 48 h
Malme-3M = assay: Growth inhibition of human MALME-3M cells after 48 hrs by sulforhodamine B assay
HL-60(TB) = assay: Growth inhibition of human HL-60(TB) cells after 48 hrs by sulforhodamine B assay; details: HL-60, 48 h
Procedure, shortened: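 Run in the NCI 60 cell-line screen as the full 5-dose assay that follows initial single-dose testing; GI50 is read from the dose series.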

RPMI-8226 = assay: Growth inhibition of human RPMI8226 cells after 48 hrs by sulforhodamine B assay; details: RPMI-8226, 48 h
RXF 393 = assay: Growth inhibition of human RXF393 cells after 48 hrs by sulforhodamine B assay; details: RXF 393, 48 h
[2] = read-out: pLC50 (the source's name) (converted)

COc1cc(/C=C/c2cc(O)c3c(c2)C[C@@H]2C(C)(C)[C@H](O)CC[C@@]2(C)O3)cc(O)c1C/C=C(\C)CCC=C(C)C
GI50 (HCT-116): 0.603 µM
LC50 (HCT-116): 6.31 µM
TGI (HCT-116; read-out: pTGI (converted)): 2.34 µM
GI50 (SN12C): 1.51 µM
LC50 (SN12C): 8.51 µM
TGI (SN12C; read-out: pTGI (converted)): 3.63 µM
GI50 (CCRF-CEM): 0.12 µM
LC50 (CCRF-CEM): 100 µM
TGI (CCRF-CEM; read-out: pTGI (converted)): 4.37 µM
GI50 (OVCAR-4): 2.63 µM
LC50 (OVCAR-4): 63.1 µM
TGI (OVCAR-4; read-out: pTGI (converted)): 19.1 µM
GI50 (A498): 0.117 µM
LC50 (A498): 12 µM
TGI (A498; read-out: pTGI (converted)): 2.45 µM
GI50 (SF-539): 0.0525 µM
LC50 (SF-539): 6.92 µM
TGI (SF-539; read-out: pTGI (converted)): 1.66 µM
GI50 (MDA-MB-468): 1.1 µM
LC50 (MDA-MB-468): 9.12 µM
TGI (MDA-MB-468; read-out: pTGI (converted)): 3.16 µM
GI50 (LOX IMVI): 0.525 µM
LC50 (LOX IMVI): 4.68 µM
TGI (LOX IMVI; read-out: pTGI (converted)): 1.91 µM
GI50 (SNB-19): 2.88 µM
LC50 (SNB-19): 42.7 µM
TGI (SNB-19; read-out: pTGI (converted)): 17.8 µM
GI50 [1]: 0.0372 µM
CC50 [1, 2]: 26.9 µM
TGI ([1]; read-out: pTGI (converted)): 0.776 µM
GI50 (NCI-H322M): 3.39 µM
LC50 (NCI-H322M): 43.7 µM
TGI (NCI-H322M; read-out: pTGI (converted)): 14.1 µM
GI50 (OVCAR-5): 2.51 µM
LC50 (OVCAR-5): 45.7 µM
TGI (OVCAR-5; read-out: pTGI (converted)): 13.2 µM
GI50 (NCI-H522): 1.91 µM
LC50 (NCI-H522): 52.5 µM
TGI (NCI-H522; read-out: pTGI (converted)): 11 µM
GI50 (SK-MEL-28): 1 µM
CC50 (SK-MEL-28; [2]): 7.94 µM
TGI (SK-MEL-28; read-out: pTGI (converted)): 2.75 µM
GI50 (NCI/ADR-RES): 2.57 µM
LC50 (NCI/ADR-RES): 58.9 µM
TGI (NCI/ADR-RES; read-out: pTGI (converted)): 10.2 µM
GI50 (OVCAR-3): 1.45 µM
LC50 (OVCAR-3): 15.5 µM
TGI (OVCAR-3; read-out: pTGI (converted)): 4.07 µM
GI50 (MOLT-4): 0.0339 µM
LC50 (MOLT-4): 100 µM
TGI (MOLT-4; read-out: pTGI (converted)): 0.245 µM
GI50 (UACC-62): 0.204 µM
LC50 (50% lethal concentration) (UACC-62): 7.41 µM
TGI (UACC-62; read-out: pTGI (converted)): 0.794 µM
GI50 (HCC 2998): 0.851 µM
LC50 (HCC 2998): 9.33 µM
TGI (HCC 2998; read-out: pTGI (converted)): 2.95 µM
GI50 (HCT-15): 1.12 µM
LC50 (HCT-15): 7.94 µM
TGI (HCT-15; read-out: pTGI (converted)): 2.95 µM
GI50 (SF-268): 1.35 µM
LC50 (SF-268): 42.7 µM
TGI (SF-268; read-out: pTGI (converted)): 5.13 µM
GI50 (MDA-MB-231): 1.2 µM
CC50 (MDA-MB-231; [2]): 8.13 µM
TGI (MDA-MB-231; read-out: pTGI (converted)): 2.88 µM
GI50 (NCI-H23): 1.51 µM
LC50 (NCI-H23): 26.3 µM
TGI (NCI-H23; read-out: pTGI (converted)): 4.47 µM
GI50 (SK-MEL-2): 6.92 µM
LC50 (SK-MEL-2): 56.2 µM
TGI (SK-MEL-2; read-out: pTGI (converted)): 22.4 µM
GI50 (NCI-H226): 5.89 µM
LC50 (NCI-H226): 55 µM
TGI (NCI-H226; read-out: pTGI (converted)): 21.4 µM
GI50 (ACHN): 1.78 µM
LC50 (ACHN): 36.3 µM
TGI (ACHN; read-out: pTGI (converted)): 12 µM
GI50 (T47D): 1.41 µM
LC50 (T47D): 39.8 µM
TGI (T47D; read-out: pTGI (converted)): 7.08 µM
GI50 (SK-OV-3): 1.38 µM
LC50 (SK-OV-3): 38 µM
TGI (SK-OV-3; read-out: pTGI (converted)): 14.8 µM
GI50 (Malme-3M): 1.95 µM
LC50 (Malme-3M): 30.9 µM
TGI (Malme-3M; read-out: pTGI (converted)): 5.13 µM
GI50 (HL-60(TB)): 0.0468 µM
CC50 (HL-60(TB); [2]): 37.2 µM
TGI (HL-60(TB); read-out: pTGI (converted)): 1.45 µM
GI50 (RPMI-8226): 0.0105 µM
LC50 (RPMI-8226): 100 µM
TGI (RPMI-8226; read-out: pTGI (converted)): 0.347 µM
GI50 (RXF 393): < 0.01 µM
LC50 (50% lethal concentration) (RXF 393): 4.37 µM
TGI (RXF 393; read-out: pTGI (converted)): 0.055 µM

From ChEMBL document CHEMBL1926642, “Relevance of the C-5 position to schweinfurthin induced cytotoxicity” (2011)
